Test results published in ChEMBL document CHEMBL3217604, “4-Alkyloxyimino-cytosine nucleotides: tethering approaches to molecular probes for the P2Y6 receptor” (Medchemcomm, 2013).
Calls of active or inactive are those of the source. The rule behind the calls is not given here.

Experiments:
P2Y purinoceptor 6 [1] = target: T1, P2Y purinoceptor 6 (Homo sapiens, UniProt Q15077); test: Binding affinity to human recombinant P2Y6 receptor expressed in human 1321N1 cells at 100 nM to 1 uM by flow cytometry in presence of UDP; format: cell-based
Procedure, shortened: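 1321N1 cells with or without P2Y6R labeled with 100 nM to 1 μM Cy5 conjugate; blockade tested with 100 μM UDP; read by flow cytometry.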

Homo sapiens [2] = species: Homo sapiens; test: Selectivity ratio of EC50 for human recombinant P2Y4 receptor to EC50 for human recombinant P2Y6 receptor
Homo sapiens [3] = species: Homo sapiens; test: Selectivity ratio of EC50 for human recombinant P2Y2 receptor to EC50 for human recombinant P2Y6 receptor
P2Y purinoceptor 4 [4] = target: T2, P2Y purinoceptor 4 (Homo sapiens, UniProt P51582); test: Agonist activity at human recombinant P2Y4 receptor expressed in human 1321N1 cells using [3H]inositol as substrate assessed as [3H]inositol phosphate formation after 30 mins by liquid scintillation counting analysis; format: functional, cell-based
Procedure, shortened: (§1)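 PLC activation measured in 1321N1 human astrocytoma cells stably expressing recombinant hP2Y2, hP2Y4 or hP2Y6 receptor; potency given as EC50 or % activation.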

P2Y purinoceptor 2 [5] = target: T3, P2Y purinoceptor 2 (Homo sapiens, UniProt P41231); test: Agonist activity at human recombinant P2Y2 receptor expressed in human 1321N1 cells using [3H]inositol as substrate assessed as [3H]inositol phosphate formation after 30 mins by liquid scintillation counting analysis; format: functional, cell-based; procedure, shortened: as §1
P2Y purinoceptor 6 [6] = target: T1, P2Y purinoceptor 6; test: Agonist activity at human recombinant P2Y6 receptor expressed in human 1321N1 cells using [3H]inositol as substrate assessed as [3H]inositol phosphate formation after 30 mins by liquid scintillation counting analysis; format: functional, cell-based; procedure, shortened: as §1
P2Y purinoceptor 6 [7] = target: T1, P2Y purinoceptor 6; test: Binding affinity to human recombinant P2Y6 receptor expressed in human 1321N1 cells at 400 nM after 60 mins by flow cytometry; format: cell-based
P2Y purinoceptor 4 [8] = target: T2, P2Y purinoceptor 4; test: Agonist activity at human recombinant P2Y4 receptor expressed in human 1321N1 cells using [3H]inositol as substrate assessed as [3H]inositol phosphate formation at 10 uM after 30 mins by liquid scintillation counting analysis; format: functional, cell-based; procedure, shortened: as §1
P2Y purinoceptor 2 [9] = target: T3, P2Y purinoceptor 2; test: Agonist activity at human recombinant P2Y2 receptor expressed in human 1321N1 cells using [3H]inositol as substrate assessed as [3H]inositol phosphate formation at 10 uM after 30 mins by liquid scintillation counting analysis; format: functional, cell-based; procedure, shortened: as §1

T3 sequence (P41231 whole entry): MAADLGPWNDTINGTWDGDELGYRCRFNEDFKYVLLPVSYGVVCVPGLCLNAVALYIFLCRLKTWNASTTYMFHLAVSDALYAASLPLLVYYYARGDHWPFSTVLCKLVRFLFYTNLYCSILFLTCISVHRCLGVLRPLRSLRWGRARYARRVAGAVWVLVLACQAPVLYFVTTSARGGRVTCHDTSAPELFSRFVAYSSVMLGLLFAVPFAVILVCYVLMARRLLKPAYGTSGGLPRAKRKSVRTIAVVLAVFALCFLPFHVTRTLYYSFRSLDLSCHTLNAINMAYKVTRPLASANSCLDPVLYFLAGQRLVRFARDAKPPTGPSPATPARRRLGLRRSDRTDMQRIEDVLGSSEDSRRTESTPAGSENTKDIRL
T1 sequence (Q15077 whole entry): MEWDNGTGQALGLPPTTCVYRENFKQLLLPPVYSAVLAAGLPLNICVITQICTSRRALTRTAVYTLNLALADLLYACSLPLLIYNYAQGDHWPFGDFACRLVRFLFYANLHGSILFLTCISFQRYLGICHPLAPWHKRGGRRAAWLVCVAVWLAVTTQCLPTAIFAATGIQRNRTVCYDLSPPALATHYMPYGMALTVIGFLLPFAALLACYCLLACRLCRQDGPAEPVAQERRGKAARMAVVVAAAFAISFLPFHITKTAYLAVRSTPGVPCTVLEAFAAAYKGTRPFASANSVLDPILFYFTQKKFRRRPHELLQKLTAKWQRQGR
T2 sequence (P51582 whole entry): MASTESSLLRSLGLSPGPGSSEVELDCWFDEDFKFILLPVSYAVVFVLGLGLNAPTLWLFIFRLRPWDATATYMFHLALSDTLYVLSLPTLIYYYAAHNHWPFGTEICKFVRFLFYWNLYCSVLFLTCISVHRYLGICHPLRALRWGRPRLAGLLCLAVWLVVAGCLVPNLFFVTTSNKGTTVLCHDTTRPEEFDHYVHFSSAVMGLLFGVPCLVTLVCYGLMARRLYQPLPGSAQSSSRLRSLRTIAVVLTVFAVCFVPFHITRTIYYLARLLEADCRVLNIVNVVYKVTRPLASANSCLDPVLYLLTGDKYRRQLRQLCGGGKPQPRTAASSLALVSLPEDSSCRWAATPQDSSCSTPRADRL

Compound	EC50 (P2Y purinoceptor 4 [4])	EC50 (P2Y purinoceptor 2 [5])	EC50 (P2Y purinoceptor 6 [6])	further results
CN1/C(=C/C=C/C=C/C2=[N+](CCCCCCC(=O)NCCCCCCn3cc(CCC#Cc4cccc(CO/N=c5/ccn([C@@H]6O[C@H](COP(=O)(O)OP(=O)(O)O)[C@@H](O)[C@H]6O)c(=O)[nH]5)c4)nn3)c3ccccc3C2(C)C)C(C)(C)c2ccccc21				Activity (P2Y purinoceptor 6 [1]): inactive
O=c1[nH]/c(=N\OCc2ccccc2)ccn1[C@@H]1O[C@H](COP(=O)(O)OP(=O)(O)O)[C@@H](O)[C@H]1O				EC50 (P2Y purinoceptor 6 [6]; 1321-n1): 26 nM
O=c1[nH]/c(=N\OCc2ccc([N+](=O)[O-])cc2)ccn1[C@@H]1O[C@H](COP(=O)(O)OP(=O)(O)O)[C@@H](O)[C@H]1O	2200 nM	3300 nM	41 nM	
N=c1ccc2c(-c3ccc(C(=O)NCCCCCCn4cc(CCC#Cc5cccc(CO/N=c6/ccn([C@@H]7O[C@H](COP(=O)(O)O)[C@@H](O)[C@H]7O)c(=O)[nH]6)c5)nn4)cc3C(=O)O)c3ccc(N)c(S(=O)(=O)O)c3oc-2c1S(=O)(=O)O				Activity (P2Y purinoceptor 6 [7]): inactive
C#CCCOP(=O)(O)OP(=O)(O)OP(=O)(O)OC[C@H]1O[C@@H](n2cc/c(=N/OCc3ccccc3)[nH]c2=O)[C@H](O)[C@@H]1O			1750 nM	Activity (P2Y purinoceptor 4 [8]): < 50%; Activity (P2Y purinoceptor 2 [9]): < 50%
CO/N=c1/ccn([C@@H]2O[C@H](COP(=O)(O)OP(=O)(O)OP(=O)(O)Oc3ccc4ccccc4c3)[C@@H](O)[C@H]2O)c(=O)[nH]1		2900 nM	731 nM	Activity (P2Y purinoceptor 4 [8]): < 50%

The next lines start with results.

EC50 (P2Y purinoceptor 4 [4])	EC50 (P2Y purinoceptor 2 [5])	EC50 (P2Y purinoceptor 6 [6])	Compound	further results
> 10000 nM	6200 nM	39 nM	O=c1[nH]/c(=N\OCc2cccc(Br)c2)ccn1[C@@H]1O[C@H](COP(=O)(O)OP(=O)(O)O)[C@@H](O)[C@H]1O	Ratio EC50 (Homo sapiens [2]): > 260; Ratio EC50 (Homo sapiens [3]): 160
7440 nM	5200 nM	32 nM	O=c1[nH]/c(=N\OCc2ccc(Br)cc2)ccn1[C@@H]1O[C@H](COP(=O)(O)OP(=O)(O)O)[C@@H](O)[C@H]1O	
